Here are results for 29 compounds from BindingDB's records for doi:10.1021/jm020875j (Boehringer Ingelheim Pharma, 2002).

Structures are written as SMILES.

In this test the target is Sodium channel protein type 1/2/3 subunit alpha (Rattus norvegicus, UniProt P04774+P04775+P08104). As to the kind of experiment: Displacement of [3H]BTX from sodium channel of rat cerebral cortex synaptosomes. The procedure, abridged:
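Synaptosomal membranes from rat cerebral cortex incubated 1 h at 37 °C with 1 nmol/L [3H]BTX-B in choline Cl/HEPES-Tris buffer pH 7.4 containing glucose, KCl and MgSO4, plus scorpion venom. Nonspecific binding defined with 100 μmol/L aconitine. Stopped by vacuum filtration through glass fiber and two buffer washes.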
For orientation: Loss of bound radioactivity is the signal in a displacement assay; it reports binding, not function.
Take `CO[C@H](C)CN1CCC2(C)c3cccc(O)c3C[C@H]1C2(C)C`: the Ki (as a rule, a dissociation constant, usually derived from enzyme kinetics or from competition with a known ligand) came to 10 µM. `C[C@@H](CN1CCC2(C)c3ccc(O)cc3C[C@@H]1C2(C)C)OCc1ccccc1` showed a Ki of 0.312 µM. `CO[C@H](C)CN1CCC2(C)c3cccc(O)c3C[C@@H]1C2(C)C` registered a Ki of 3.31 µM. With `CN(c1nc2ccccc2s1)C1CCN(C[C@H](O)COc2ccc(F)c(F)c2)CC1`, the Ki came out at 0.203 µM. `Cc1ccc(-c2nc(C)c(CN3CCN(C(c4ccccc4)c4ccccc4)CC3)[nH]2)cc1` [Lifarizine] displayed a Ki of 0.259 µM.

`CC1[C@H]2Cc3c(O)cccc3C1(C)CCN2C[C@H](C)OCc1ccccc1` (some centres undefined): the Ki came out at 0.054 µM.

With `C[C@@H](CN1CCC2(C)c3ccc(O)cc3C[C@@H]1C2(C)C)Oc1ccccc1`, the affinity corresponds to a Ki of 0.149 µM. This Ki is about 2.8-fold higher than that of the compound before.

The compound `COC(C)CN1CCC2(C)c3ccc(O)cc3C[C@@H]1C2(C)C` (some centres undefined) displayed a Ki of more than 10 µM. The compound `CO[C@@H](C)CN1CCC2(C)c3ccccc3C[C@@H]1C2(C)C` had a Ki of 4.7 µM. The result for `C[C@H](CN1CCC2(C)c3cccc(O)c3C[C@H]1C2(C)C)OCc1ccccc1` reads 1.49 µM.

Consider `C[C@H](CN1CCC2(C)c3ccc(O)cc3C[C@H]1C2(C)C)OCc1ccccc1`, for which the affinity, expressed as Ki, was 1.23 µM. Under `COC(C)CN1CCC2(C)c3cc(O)ccc3C[C@@H]1C2(C)C` (some centres undefined) stands 6.01 µM; under `CC12CCN(CCc3ccccc3)[C@@H](Cc3cc(O)ccc31)C2(C)C`, 1.29 µM; under `CO[C@@H](C)CN1CCC2(C)c3cccc(O)c3C[C@H]1C2(C)C`, 10 µM. For the compound `C[C@@H](CN1CCC2(C)c3ccc(O)cc3C[C@H]1C2(C)C)Oc1ccccc1`, affinity was put at a Ki of 1.53 µM.

Turning to `Cc1cccc(C)c1OC[C@@H](C)N`, the affinity, expressed as Ki, was 22.7 µM. In the case of `CC12CCN(CCc3ccccc3)[C@H](Cc3cc(O)ccc31)C2(C)C`, the affinity corresponds to a Ki of 1.06 µM. Take `C[C@H](CN1CCC2(C)c3ccc(O)cc3C[C@@H]1C2(C)C)OCc1ccccc1`: the Ki was 0.382 µM.

Turning to `C[C@@H](CN1CCC2(C)c3ccc(O)cc3C[C@H]1C2(C)C)OCc1ccccc1`, the Ki is 1.87 µM. Compound `C[C@H](CN1CCC2(C)c3ccc(O)cc3C[C@@H]1C2(C)C)Oc1ccccc1` came in with a Ki of 0.662 µM. The compound `COC(C)CN1CCC2(C)c3c(O)cccc3C[C@@H]1C2(C)C` (some centres undefined) yielded a Ki of 8.99 µM. The compound `CC(CN1CCC2(C)C[C@@H]1Cc1c(O)cccc12)OCc1ccccc1` (some centres undefined) showed a Ki of 0.047 µM. The result for `C[C@H](CN1CCC2(C)c3cccc(O)c3C[C@@H]1C2(C)C)OCC1CCCCC1` reads 0.241 µM; that for `COc1ccc2c(c1)[C@]13CCCC[C@@H]1[C@H](C2)N(C)CC3` [DEXTROMETHORPHAN], 4.8 µM. In the case of `CC1[C@H]2Cc3c(O)cccc3C1(C)CCN2C[C@@H](C)OCc1ccccc1` (some centres undefined), the Ki was determined as 0.153 µM. This Ki is about 31-fold lower than that of the compound before. Under `C[C@H](CN1CCC2(C)c3ccc(O)cc3C[C@H]1C2(C)C)Oc1ccccc1` stands 0.864 µM; under `CO[C@@H](C)CN1CCC2(C)c3cccc(O)c3C[C@@H]1C2(C)C`, 0.783 µM; under `C[C@@H](CN1CCC2(C)c3cccc(O)c3C[C@H]1C2(C)C)OCc1ccccc1`, 1.33 µM. The result for `C[C@@H](CN1CCC2(C)c3cccc(O)c3C[C@@H]1C2(C)C)OCC1CCCCC1` reads 0.208 µM.
